Blank lines part the entries; values can stand above or below the molecule they belong to. Active and inactive are the calls of the source. No cut-off for these calls is given here.
Assays:
SGC-7901 [1] = test: Antiproliferative activity against human SGC-7901 cells measured after 48 hrs by MTT assay; type: functional, cell-based; details: SGC-7901, 48 h
In short: (§1)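 Cells grown to log phase in RPMI 1640 with 10% FBS, seeded at 3 × 10⁴ cells/mL, and preincubated 24 h at 37 °C, 5% CO₂. Compounds were added at pre-set concentrations to 6 wells each, with doxorubicin as reference, and exposed for 48 h. MTT was then added and absorbance read at 570 nm.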

HeLa = test: Antiproliferative activity against human HeLa cells measured after 48 hrs by MTT assay; type: functional, cell-based; in short: as §1
SMMC-7721 = test: Antiproliferative activity against human SMMC-7721 cells measured after 48 hrs by MTT assay; type: functional, cell-based; details: SMMC-7721, 48 h; in short: as §1
HepG2 [2] = test: Antiproliferative activity against human HepG2 cells measured after 48 hrs by MTT assay; type: functional, cell-based; details: HepG2, 48 h; in short: as §1
[3] = molecular target: Telomerase reverse transcriptase (Homo sapiens, UniProt O14746); test: Inhibition of telomerase activity in human SGC-7901 cells incubated for 24 hrs by TRAP-PCR-ELISA assay; type: cell-based
Sequence of Telomerase reverse transcriptase (O14746 whole entry): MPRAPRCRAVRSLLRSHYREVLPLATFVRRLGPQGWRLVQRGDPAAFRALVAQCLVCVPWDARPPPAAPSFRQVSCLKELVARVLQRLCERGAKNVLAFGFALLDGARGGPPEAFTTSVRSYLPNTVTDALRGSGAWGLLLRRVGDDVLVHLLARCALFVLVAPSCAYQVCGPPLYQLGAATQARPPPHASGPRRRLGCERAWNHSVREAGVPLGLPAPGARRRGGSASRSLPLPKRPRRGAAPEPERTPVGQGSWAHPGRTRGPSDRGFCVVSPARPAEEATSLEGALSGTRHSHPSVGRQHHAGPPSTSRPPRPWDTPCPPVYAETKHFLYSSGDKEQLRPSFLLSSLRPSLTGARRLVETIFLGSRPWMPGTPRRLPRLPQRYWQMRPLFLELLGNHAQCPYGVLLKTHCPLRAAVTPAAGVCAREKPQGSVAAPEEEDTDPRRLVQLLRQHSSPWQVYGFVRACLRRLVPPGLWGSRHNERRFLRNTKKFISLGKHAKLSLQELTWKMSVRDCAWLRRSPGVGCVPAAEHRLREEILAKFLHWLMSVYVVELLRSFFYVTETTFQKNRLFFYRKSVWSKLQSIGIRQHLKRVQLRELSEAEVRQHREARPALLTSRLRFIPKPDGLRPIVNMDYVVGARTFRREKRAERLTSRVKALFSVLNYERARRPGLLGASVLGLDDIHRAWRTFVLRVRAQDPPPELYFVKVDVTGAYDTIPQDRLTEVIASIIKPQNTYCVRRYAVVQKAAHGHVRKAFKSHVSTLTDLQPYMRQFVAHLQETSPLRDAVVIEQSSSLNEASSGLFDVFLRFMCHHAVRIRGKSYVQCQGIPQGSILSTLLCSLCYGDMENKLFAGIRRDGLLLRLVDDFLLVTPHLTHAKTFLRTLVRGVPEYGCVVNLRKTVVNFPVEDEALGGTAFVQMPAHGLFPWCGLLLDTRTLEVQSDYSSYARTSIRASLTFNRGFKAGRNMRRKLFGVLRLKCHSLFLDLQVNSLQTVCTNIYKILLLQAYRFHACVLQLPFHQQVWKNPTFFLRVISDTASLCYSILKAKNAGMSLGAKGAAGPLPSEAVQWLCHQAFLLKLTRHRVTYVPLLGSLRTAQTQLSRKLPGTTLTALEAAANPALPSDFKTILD
In short: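 Extract was mixed with TRAP reaction mix, incubated 25 °C for 30 min, then 35 PCR cycles (94/50/72 °C). Products detected by anti-DIG-peroxidase ELISA at 490 nm; mean ± SD.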

HepG2 [4] = test: Antitumor activity against human HepG2 cells xenografted in Kunming mouse assessed as tumor growth inhibition at 60 mg/kg, po administered once daily for consecutive 10 days; type: functional; details: HepG2, 240 h, time 10 day, read-out: TGI
In short: (§2)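 Kunming mice (SPF, male or female, 20 ± 2 g) inoculated subcutaneously in the right front armpit with seven-day-old ascites (0.2 mL, 2 × 10⁶ cells). After 24 h, randomized into groups of 10 and weighed. Dosed by oral gavage at 60 mg/kg/day or given normal saline (10 mL/kg) once daily for ten days. Killed on day 11 and tumors weighed. Inhibition rate = (Wcontrol − Wtreated)/Wcontrol × 100%.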

SGC-7901 [5] = test: Induction of apoptosis in human SGC-7901 cells assessed as viable cells at 2 uM incubated for 48 hrs by Annexin V-FITC/propidium iodide staining based flow cytometry (reference value: 96.7%); type: functional; details: read-out: Activity
In short: (§3)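 SGC-7901 cells treated 48 h at three concentrations; untreated cells served as control. Harvested cells were suspended in annexin-binding buffer (1 × 10⁶ cells/mL), incubated with annexin V-FITC for 15 min, then PI for 5 min at 4 °C in the dark, and analysed immediately by flow cytometry. Quadrants scored necrotic/late apoptotic, early apoptotic and normal cells. At least 3 runs.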

SGC-7901 [6] = test: Induction of cell cycle arrest in human SGC-7901 cells assessed as accumulation in G2 phase at 1 uM incubated for 48 hrs by PI staining based flow cytometry analysis (reference value: 24.6%); type: functional
HepG2 [7] = test: Antitumor activity against human HepG2 cells xenografted in Kunming mouse assessed as reduction in tumor weight at 60 mg/kg, po administered once daily for consecutive 10 days (reference value: 2.01+/-0.09g); type: functional; details: time 10 day; in short: as §2
SGC-7901 [8] = test: Induction of apoptosis in human SGC-7901 cells assessed as late apoptotic cells at 1 uM incubated for 48 hrs by Annexin V-FITC/propidium iodide staining based flow cytometry (reference value: 1.11%); type: functional; in short: as §3
[9] = Toxicity in Kunming mouse allografted with mouse S180 cells assessed as body weight at 60 mg/kg, po administered once daily for consecutive 10 days (reference value: 19.38 to 19.99g); type: organism-based, CCRF S-180; details: in vivo, 240 h, time 10 day; in short: as §2
CCRF S-180 [10] = test: Antitumor activity against mouse S180 cells allografted in Kunming mouse assessed as reduction in tumor weight at 60 mg/kg, po administered once daily for consecutive 10 days (reference value: 2.02+/-0.19g); type: functional; details: time 10 day; in short: as §2
CCRF S-180 [11] = test: Antitumor activity against mouse S180 cells allografted in Kunming mouse assessed as tumor growth inhibition at 60 mg/kg, po administered once daily for consecutive 10 days; type: functional; details: CCRF S-180, 240 h, time 10 day, read-out: TGI; in short: as §2
SGC-7901 [12] = test: Induction of cell cycle arrest in human SGC-7901 cells assessed as accumulation in G1 phase at 4 uM incubated for 48 hrs by PI staining based flow cytometry analysis (reference value: 38.1%); type: functional
SGC-7901 [13] = test: Induction of cell cycle arrest in human SGC-7901 cells assessed as accumulation in G1 phase at 1 uM incubated for 48 hrs by PI staining based flow cytometry analysis (reference value: 38.1%); type: functional
SGC-7901 [14] = test: Induction of cell cycle arrest in human SGC-7901 cells assessed as accumulation in S phase at 1 uM incubated for 48 hrs by PI staining based flow cytometry analysis (reference value: 37.4%); type: functional
SGC-7901 [15] = test: Induction of cell cycle arrest in human SGC-7901 cells assessed as accumulation in S phase at 4 uM incubated for 48 hrs by PI staining based flow cytometry analysis (reference value: 37.4%); type: functional
SGC-7901 [16] = test: Induction of mitochondrial membrane potential loss in human SGC-7901 cells assessed as increase in green fluorescence intensity at 1 to 4 uM incubated for 48 hrs by JC-1 staining based flow cytometry; type: functional, cell-based; details: dose 1-4 µM
In short: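 Gastric cancer cells seeded at 2 × 10⁵ per well and treated 48 h at […]. Cells were detached with 0.5% trypsin, stained with JC-1 for 0.5 h at 37 °C, 5% CO₂ in the dark, washed twice in JC-1 buffer, and analysed by flow cytometry. Read-out was red aggregate versus green monomer fluorescence. At least 3 runs.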

SGC-7901 [17] = test: Induction of cell cycle arrest in human SGC-7901 cells assessed as accumulation in G1 phase at 2 uM incubated for 48 hrs by PI staining based flow cytometry analysis (reference value: 38.1%); type: functional
SGC-7901 [18] = test: Induction of apoptosis in human SGC-7901 cells assessed as necrotic cells at 1 uM incubated for 48 hrs by Annexin V-FITC/propidium iodide staining based flow cytometry (reference value: 0.067%); type: functional; in short: as §3
SGC-7901 [19] = test: Induction of cell cycle arrest in human SGC-7901 cells assessed as accumulation in G2 phase at 2 uM incubated for 48 hrs by PI staining based flow cytometry analysis (reference value: 24.6%); type: functional
SGC-7901 [20] = test: Induction of apoptosis in human SGC-7901 cells assessed as late apoptotic cells at 2 uM incubated for 48 hrs by Annexin V-FITC/propidium iodide staining based flow cytometry (reference value: 1.11%); type: functional; in short: as §3
SGC-7901 [21] = test: Induction of apoptosis in human SGC-7901 cells assessed as early apoptotic cells at 4 uM incubated for 48 hrs by Annexin V-FITC/propidium iodide staining based flow cytometry (reference value: 2.12%); type: functional; in short: as §3
SGC-7901 [22] = test: Induction of cell cycle arrest in human SGC-7901 cells assessed as accumulation in G2 phase at 4 uM incubated for 48 hrs by PI staining based flow cytometry analysis (reference value: 24.6%); type: functional
[23] = Toxicity in Kunming mouse xenografted with […] cells assessed as body weight at 60 mg/kg, po administered once daily for consecutive 10 days (reference value: 19.15 to 19.87g); type: organism-based; details: in vivo, 240 h, time 10 day; in short: as §2
SGC-7901 [24] = test: Induction of cell cycle arrest in human SGC-7901 cells assessed as accumulation in S phase at 2 uM incubated for 48 hrs by PI staining based flow cytometry analysis (reference value: 37.4%); type: functional
SGC-7901 [25] = test: Induction of apoptosis in human SGC-7901 cells assessed as necrotic cells at 2 uM incubated for 48 hrs by Annexin V-FITC/propidium iodide staining based flow cytometry (reference value: 0.067%); type: functional; in short: as §3
SGC-7901 [26] = test: Induction of apoptosis in human SGC-7901 cells assessed as early apoptotic cells at 1 uM incubated for 48 hrs by Annexin V-FITC/propidium iodide staining based flow cytometry (reference value: 2.12%); type: functional; in short: as §3
SGC-7901 [27] = test: Induction of apoptosis in human SGC-7901 cells assessed as viable cells at 1 uM incubated for 48 hrs by Annexin V-FITC/propidium iodide staining based flow cytometry (reference value: 96.7%); type: functional; details: read-out: Activity; in short: as §3
SGC-7901 [28] = test: Induction of apoptosis in human SGC-7901 cells assessed as viable cells at 4 uM incubated for 48 hrs by Annexin V-FITC/propidium iodide staining based flow cytometry (reference value: 96.7%); type: functional; details: read-out: Activity; in short: as §3
SGC-7901 [29] = test: Induction of apoptosis in human SGC-7901 cells assessed as late apoptotic cells at 4 uM incubated for 48 hrs by Annexin V-FITC/propidium iodide staining based flow cytometry (reference value: 1.11%); type: functional; in short: as §3
SGC-7901 [30] = test: Induction of apoptosis in human SGC-7901 cells assessed as necrotic cells at 4 uM incubated for 48 hrs by Annexin V-FITC/propidium iodide staining based flow cytometry (reference value: 0.067%); type: functional; in short: as §3
SGC-7901 [31] = test: Induction of apoptosis in human SGC-7901 cells assessed as early apoptotic cells at 2 uM incubated for 48 hrs by Annexin V-FITC/propidium iodide staining based flow cytometry (reference value: 2.12%); type: functional; in short: as §3

Compound: COc1ccc(C(=O)c2ccccc2OC)cc1OCC(=O)OC[C@@H]1C=C[C@H](n2cc(C)c(=O)[nH]c2=O)O1
IC50 (HeLa): 30.2 µM
IC50 (SMMC-7721): 32.3 µM

Compound: COc1ccc(C(=O)c2ccc([N+](=O)[O-])cc2)cc1OC(=O)CCC(=O)OC[C@@H]1C=C[C@H](n2cc(C)c(=O)[nH]c2=O)O1
IC50 (SGC-7901 [1]): 10.2 µM
IC50 [3]: 28.9 µM
IC50 (HeLa): 21.1 µM
IC50 (SMMC-7721): 30.5 µM
IC50 (HepG2 [2]): 24 µM

Compound: COc1ccc(C(=O)c2ccc(F)cc2)cc1OC(=O)CCC(=O)OC[C@@H]1C=C[C@H](n2cc(C)c(=O)[nH]c2=O)O1
IC50 (SGC-7901 [1]): 8.25 µM
IC50 (HeLa): 17.8 µM
IC50 (SMMC-7721): 22.6 µM
IC50 (HepG2 [2]): 20.3 µM

Continued, in another order:

IC50 (SGC-7901 [1]): 29.1 µM
IC50 (HeLa): 36.3 µM
IC50 (SMMC-7721): 40.3 µM
IC50 (HepG2 [2]): 38 µM
Compound: COc1ccc(C(=O)c2ccc(F)cc2)cc1OCC(=O)OC[C@@H]1C=C[C@H](n2cc(C)c(=O)[nH]c2=O)O1

IC50 (HeLa): 45.8 µM
IC50 (SMMC-7721): 40.6 µM
Compound: COc1ccc(C(=O)c2ccccc2Cl)cc1OCC(=O)OC[C@@H]1C=C[C@H](n2cc(C)c(=O)[nH]c2=O)O1

IC50 (SGC-7901 [1]): 0.77 µM
IC50 [3]: 7.01 µM
IC50 (HeLa): 1.58 µM
IC50 (SMMC-7721): 0.82 µM
IC50 (HepG2 [2]): 3.15 µM
Compound: COc1cccc(C(=O)c2ccc(OC)c(OC(=O)CCC(=O)OC[C@@H]3C=C[C@H](n4cc(C)c(=O)[nH]c4=O)O3)c2)c1
inhibition in vivo at 60 mg/kg (HepG2 [4]): 48.5%
viability at 2 µM (SGC-7901 [5]): 61.8%
Activity (SGC-7901 [6]): 30%
Activity (HepG2 [7]): 1.04 g
Activity (SGC-7901 [8]): 5.96%
Activity [9]: 24.25 g
Activity (CCRF S-180 [10]): 1.2 g
inhibition in vivo at 60 mg/kg (CCRF S-180 [11]): 40.6%
Activity (SGC-7901 [12]): 15.8%
Activity (SGC-7901 [13]): 32.9%
Activity (SGC-7901 [14]): 37.1%
Activity (SGC-7901 [15]): 23.2%
Activity (SGC-7901 [16]): Active
Activity (SGC-7901 [17]): 28.5%
Activity (SGC-7901 [18]): 0.07%
Activity (SGC-7901 [19]): 42.6%
Activity (SGC-7901 [20]): 19.7%
Activity (SGC-7901 [21]): 26.4%
Activity (SGC-7901 [22]): 60.9%
Activity [23]: 26.34 g
Activity (SGC-7901 [24]): 28.9%
Activity (SGC-7901 [25]): 0.282%
Activity (SGC-7901 [26]): 7.34%
viability at 1 µM (SGC-7901 [27]): 86.6%
viability at 4 µM (SGC-7901 [28]): 40.2%
Activity (SGC-7901 [29]): 33.2%
Activity (SGC-7901 [30]): 0.3%
Activity (SGC-7901 [31]): 18.3%
